Test results: ChEMBL document CHEMBL1926595, “Design and synthesis of 4,6-substituted-(diaphenylamino)quinazolines as potent EGFR inhibitors with antitumor activity” (Bioorg Med Chem, 2012)

Key:
[1] = Antiproliferative activity against human A16-F10 cells after 48 hrs by MTT assay; format: functional, cell-based; settings: A16-F10, 48 h
Procedure, shortened: (§1)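 Cells were seeded at 7 × 10³ per well and, after 24 h, exposed while growing exponentially to a range of concentrations for 48 h. MTT (5 mg/mL stock in PBS) was added for 6 h, followed by 10% SDS in 0.01 N HCl for a further 4 h at 37 °C, then absorbance read at 570 nm. Survival was taken as % of untreated cells. IC50 came from 6-well replicates in at least two independent experiments.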

[2] = system: HepG2; assay: Antiproliferative activity against human HepG2 cells after 48 hrs by MTT assay; format: functional, cell-based; settings: HepG2, 48 h; procedure, shortened: as §1
[3] = target: Epidermal growth factor receptor (Homo sapiens, UniProt P00533); assay: Inhibition of EGFR expressed in baculovirus infected Sf9 cells assessed as inhibition of autophosphorylation preincubated for 10 mins measured after 1 hr by DELFIA/Time-Resolved Fluorometry
Chain of Epidermal growth factor receptor (P00533 whole entry): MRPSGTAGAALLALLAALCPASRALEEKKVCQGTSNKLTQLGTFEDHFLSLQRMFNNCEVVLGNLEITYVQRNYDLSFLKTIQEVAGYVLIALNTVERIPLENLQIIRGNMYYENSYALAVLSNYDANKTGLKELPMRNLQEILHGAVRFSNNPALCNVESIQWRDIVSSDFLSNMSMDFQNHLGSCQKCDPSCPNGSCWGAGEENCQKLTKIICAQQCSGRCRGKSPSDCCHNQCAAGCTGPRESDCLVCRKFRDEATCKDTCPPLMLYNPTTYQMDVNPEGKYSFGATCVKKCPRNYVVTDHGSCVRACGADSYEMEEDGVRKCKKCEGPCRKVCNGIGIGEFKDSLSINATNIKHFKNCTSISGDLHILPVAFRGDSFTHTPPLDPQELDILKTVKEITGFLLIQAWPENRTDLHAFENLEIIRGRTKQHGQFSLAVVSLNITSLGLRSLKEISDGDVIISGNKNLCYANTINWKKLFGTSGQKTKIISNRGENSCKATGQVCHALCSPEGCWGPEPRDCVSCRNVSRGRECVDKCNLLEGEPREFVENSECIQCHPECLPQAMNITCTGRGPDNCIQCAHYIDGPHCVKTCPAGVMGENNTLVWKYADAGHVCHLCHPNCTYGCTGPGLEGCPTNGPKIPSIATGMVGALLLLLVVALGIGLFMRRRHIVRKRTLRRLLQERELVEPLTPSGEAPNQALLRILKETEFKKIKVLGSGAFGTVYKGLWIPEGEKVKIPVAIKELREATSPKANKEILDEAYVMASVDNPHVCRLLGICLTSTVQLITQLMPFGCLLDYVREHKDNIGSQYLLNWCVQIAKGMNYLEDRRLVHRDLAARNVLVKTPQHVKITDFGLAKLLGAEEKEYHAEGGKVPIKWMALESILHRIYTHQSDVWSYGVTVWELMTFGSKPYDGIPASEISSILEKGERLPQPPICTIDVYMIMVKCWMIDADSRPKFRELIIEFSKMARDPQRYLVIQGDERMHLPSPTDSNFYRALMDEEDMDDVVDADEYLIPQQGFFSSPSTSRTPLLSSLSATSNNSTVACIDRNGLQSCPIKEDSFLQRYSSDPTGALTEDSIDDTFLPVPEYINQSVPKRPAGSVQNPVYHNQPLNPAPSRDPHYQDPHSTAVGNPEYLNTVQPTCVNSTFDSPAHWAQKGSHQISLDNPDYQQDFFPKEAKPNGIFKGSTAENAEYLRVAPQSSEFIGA

[4] = system: HepG2; assay: Induction of apoptosis in human HepG2 cells assessed as apoptotic cells at 1 uM after 3 days using annexin-V/PI double staining by flow cytometry (reference value: 0.98%); format: functional
[5] = system: HepG2; assay: Induction of apoptosis in human HepG2 cells after 3 days using annexin-V/PI double staining by flow cytometry; format: functional, cell-based
[6] = system: HepG2; assay: Induction of apoptosis in human HepG2 cells assessed as apoptotic cells at 2 uM after 3 days using annexin-V/PI double staining by flow cytometry (reference value: 0.98%); format: functional

SMILES	IC50 [2]	IC50 [3]	IC50 [1]	Activity [4]	Activity [5]	Activity [6]
Brc1cccc(Nc2ncnc3ccc(NCc4ccccc4Br)cc23)c1	2.76 µM	–	4.38 µM	–	–	–
Clc1cccc(Nc2ncnc3ccc(NCc4ccccc4Br)cc23)c1	4.17 µM	–	5.83 µM	–	–	–
COc1ccccc1CNc1ccc2ncnc(Nc3cccc(Cl)c3)c2c1	9.85 µM	13.9 µM	14.8 µM	–	–	–
Clc1cccc(Nc2ncnc3ccc(NCc4ccccc4Cl)cc23)c1	5.33 µM	–	7.12 µM	–	–	–
C#Cc1cccc(Nc2ncnc3cc(OCCOC)c(OCCOC)cc23)c1 [ERLOTINIB]	–	–	0.02 µM	–	–	–
COc1ccccc1CNc1ccc2ncnc(Nc3cccc(Br)c3)c2c1	8.82 µM	11.2 µM	12.5 µM	–	–	–
Clc1cccc(Nc2ncnc3ccc(NCc4ccc(Br)cc4)cc23)c1	3.81 µM	5.67 µM	4.01 µM	–	–	–
COc1ccc(CNc2ccc3ncnc(Nc4cccc(Cl)c4)c3c2)cc1	5.26 µM	–	8.43 µM	–	–	–
COc1ccc(CNc2ccc3ncnc(Nc4cccc(Br)c4)c3c2)cc1	5.43 µM	–	10.4 µM	–	–	–

Second part, led by results:

IC50 [2]	IC50 [3]	SMILES	IC50 [1]	Activity [4]	Activity [5]	Activity [6]
1.26 µM	3.22 µM	Oc1ccccc1CNc1ccc2ncnc(Nc3cccc(Br)c3)c2c1	1.87 µM	–	–	–
1.78 µM	4.41 µM	Clc1ccc(CNc2ccc3ncnc(Nc4cccc(Cl)c4)c3c2)cc1	2.67 µM	–	–	–
1.41 µM	3.13 µM	Brc1ccc(CNc2ccc3ncnc(Nc4cccc(Br)c4)c3c2)cc1	2.21 µM	–	–	–
1.82 µM	–	Clc1ccccc1CNc1ccc2ncnc(Nc3cccc(Br)c3)c2c1	3.74 µM	–	–	–
1.52 µM	1.87 µM	Oc1ccc(CNc2ccc3ncnc(Nc4cccc(Cl)c4)c3c2)cc1	1.58 µM	–	–	–
0.28 µM	–	Oc1ccc(CNc2ccc3ncnc(Nc4cccc(Br)c4)c3c2)cc1	0.59 µM	20.8%	Dose-dependent effect	54.2%
2.69 µM	–	Fc1ccc(CNc2ccc3ncnc(Nc4cccc(Cl)c4)c3c2)cc1	2.95 µM	–	–	–
2.08 µM	3.54 µM	Oc1ccccc1CNc1ccc2ncnc(Nc3cccc(Cl)c3)c2c1	3.18 µM	–	–	–
0.92 µM	1.64 µM	Clc1ccc(CNc2ccc3ncnc(Nc4cccc(Br)c4)c3c2)cc1	1.82 µM	–	–	–
1.77 µM	–	Fc1ccc(CNc2ccc3ncnc(Nc4cccc(Br)c4)c3c2)cc1	2.09 µM	–	–	–
